Assay results taken from PubChem BioAssay AID638 (SRMLSC, 2007).
About 65 (5%) of roughly 1,300 compounds were called active. Many of the other results were omitted from the sample, so actives are more common in it than they were. Potency and affinity values are given separately. Unmarked numbers belong to inactive results.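 The calls were made as follows: active = growth inhibition reaching a set limit at one or more tested doses; inactive = the rest.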

Test: wild-type E. coli BW25113 antibacterial activity – OD615, dose response (AID 638)
Conditions: at 100 µM (top of the series)
Summary of the method: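 Assay system: E. coli BW25113 wild type; buffer or medium: Kanamycin-supplemented LB broth; signal: optical density (absorbance) at 615 nm; controls: chloramphenicol 30 µM control; doses: compound concentration series; times: bacterial exposure to compound 20 h at 37 °C; evaluation: IC50 from 4-parameter logistic, bounds fixed 0–100%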

Question: For `Clc1ccc(COC(Cn2ccnc2)c2ccc(Cl)cc2Cl)cc1` (stereo not given), which growth inhibition is on record?
Answer: The growth inhibition was 4.14%.

Question: Which growth inhibition does the source give for `Clc1ccc(COC(Cn2ccnc2)c2ccc(Cl)cc2Cl)c(Cl)c1` (stereo not given) here?
Answer: Its growth inhibition is 10.9% (active).

Question: Which growth inhibition does the source give for `CCC(=Nc1ccc(OC)cc1OC)c1c(O)n(C2CCCCC2)c(=O)[nH]c1=O` here?
Answer: The growth inhibition was -2.11%.

Question: Which growth inhibition does the source give for `Cc1nn(-c2ccccc2)c(Cl)c1C1C(C#N)=C(N)Oc2c1c(=O)oc1ccccc21` (stereo not given) here?
Answer: Its growth inhibition is 3.35%.

Question: Which growth inhibition does the source give for `CN(C)C1(c2nnnn2CCOC(=O)Nc2ccc(Cl)cc2)CCCCC1` here?
Answer: Its growth inhibition is 4.48%.
